The text below walks through data of publication PMC12634867 (Neoplasia (New York, N.Y.), 2025).

Series [1] in a line: plasma pharmacokinetics of single oral AZD5438 dosing in mice. Type of series: in vivo. To be noted: CBA, mouse, 37.5 mg/kg.
A short description of series [2]: clinical phase I tolerability, cancer patients. The class given is in vivo, human.
Series [3] concerns CBA/CaJ mice. In words: multi-cycle cisplatin ototoxicity mouse model, ABR. Type of series: in vivo.
Series [4] concerns CBA/CaJ mice. In words: multi-cycle cisplatin ototoxicity mouse model, DPOAE. The class given is in vivo. The following applies: any combination group.
Series [5] relates to CBA/CaJ mice. Briefly: multi-cycle cisplatin ototoxicity mouse model, hair cell counts. Type of series: in vivo.
Series [6] has as its system CBA/CaJ mice. Briefly: multi-cycle cisplatin ototoxicity mouse model, survival and general condition. Type of series: in vivo.
For a further series, the system named is NCCIT cells. Briefly: NCCIT cell confluence. The class given is cell-based, human. The following applies: for IC50: read-out: IC50, NCCIT cells.
In the next series the test system is JKT1 cells. In words: MTT cell viability, JKT1. To be noted: ∼0.02-100 μM AZD5438 together with cisplatin, 24 h MTT. The class given is cell-based.
The next series relates to SEM-1 cells. In words: MTT cell viability, SEM-1. Type of series: cell-based. The following applies: ∼0.02-100 μM AZD5438 together with cisplatin, 24 h MTT.
Series [7] concerns NCCIT tumor-bearing SCID mice. Briefly: NCCIT xenograft mouse model. Type of series: in vivo. An outline of the steps: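 Male SCID mice aged 12 wk were implanted s.c. with 1 × 10⁷ NCCIT cells in 1:1 Matrigel. At mean tumor size ~100 mm³, they were randomized into four groups (n = 10). […] Oral test compound or vehicle (10% DMSO/5% Tween-80/40% PEG-300/45% saline) was given b.i.d. on days 1–3. Cycles lasted 7 days, three in all. Caliper volumes normalized to baseline; two-way ANOVA with Tukey.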

Another series concerns cochlear explants. To be noted: read-out: EC50 in cochlear explants; protection against cisplatin; cited from earlier work.
The next series concerns cyclin E/CDK2. To be noted: read-out: in vitro IC50 against cyclin E/CDK2; cited from earlier work.
The test system of another series is cyclin B1/CDK1. To be noted: read-out: in vitro IC50 against cyclin B1/CDK1; cited from earlier work.
The subject of a further series is cyclin D1/CDK4. The following applies: read-out: in vitro IC50 against cyclin D1/CDK4; cited from earlier work.
The conditions of series [8]: cited from earlier work.
The conditions of series [9]: single dose, healthy male volunteers; cited from earlier work.
The conditions of series [10]: cited from earlier work. The source holds these as a separate data set.
Series [11] relates to IMR-32, SH-SY5Y, SKN-AS, SHP-77, H115, A549, Kelly, JKT1, NCCIT. The following applies: neuroblastoma, lung and testicular origins; cited from earlier work.
The next series has as its system FVB mice. To be noted: cited from earlier work.
In series [12] the test system is noise-induced hearing loss (NIHL) model. The following applies: cited from earlier work.
The next series has as its system mice. To be noted: cited from earlier work.
The test system of another series is phosphorylated Rb. The following applies: cited from earlier work.
The test system of the next series is cyclin A/CDK2. The following applies: read-out: in vitro IC50 against cyclin A/CDK2; cited from earlier work.
A further series has as its system CBA/CaJ model. To be noted: CBA/CaJ model and retrospective human study; cited from earlier work.

Read-outs that look alike come from different tables or passages of the source.

In the case of `Cc1ncc(-c2ccnc(Nc3ccc(S(C)(=O)=O)cc3)n2)n1C(C)C` [AZD5438], the Cmax (in general, the highest concentration seen after dosing) in [1] is 1470 ± 916 ng/mL; in series [2] (human, plasma, oral) it was below 300 ng/mL. The same molecule gave a concentration at 2 h in series [1] of 621 ± 305 ng/mL. In series [1], the concentration at 3 h amounted to 510 ± 135 ng/mL. Further, in series [2] (cancer patients, four times daily (QID), conjectured from NTDs), the “estimated MTD” value was 20 to 90 mg. Further, the “human equivalent (tolerated) mouse dose” value in series [2] (extrapolated from tolerated Cmax) is recorded as at most 9.4 mg/kg. For the same molecule, the “ABR wave 1 amplitudes, protection vs cisplatin only” value in the series on CBA/CaJ mice [3] (any combination group) is reported as “no significant protection”. Further, in the series on CBA/CaJ mice [3] (combination groups, all levels at 8 and 16 kHz), the “ABR wave 1 latency, improvement vs cisplatin only” value is “did not reveal significant improvements”. Also, the “DPOAE amplitudes input and output analysis, protection vs cisplatin only” value in the series with CBA/CaJ mice [4] is given as “no significant protection”. For the same molecule, the “DPOAE thresholds and amplitudes, protection vs cisplatin only” value with CBA/CaJ mice [4] is listed as “no significant protection”. The “reduction of cisplatin-induced outer hair cell loss” value in the series on CBA/CaJ mice [5] (AZD5438 co-treated groups, 32 kHz region) is “did not significantly reduce cisplatin-induced outer hair cell loss”. Also, the “inner hair cell loss” value in the series on CBA/CaJ mice [5] (all groups) is reported as “none of the groups caused any inner hair cell loss”. Also, the “adverse effects based on body weight or behavior” value with CBA/CaJ mice [6] (co-treated animals (Fig. 2, Fig. 3)) is given as “no significant adverse effects”. The “mortality during the entire experiments” value in the series on CBA/CaJ mice [6] (multi-cycle cisplatin + AZD5438 b.i.d.) is “Only a few mice mostly in the cisplatin + 37.5 mg/kg AZD5438 group died”. Also, the IC50 in the series with NCCIT cells (Homo sapiens, NCCIT, 40 h) is 1380 nM; in the series on cyclin E/CDK2, 6 nM; in the series on cyclin B1/CDK1 it was 16 nM; with cyclin D1/CDK4, 450 nM; in the series on cyclin A/CDK2, 45 nM. Besides, the “cell death of combination vs either drug alone” value in the series on NCCIT cells (cisplatin 5 μM + AZD5438 3 μM, 40 h) is “significantly higher cell death”. Moreover, in the series on JKT1 cells, the “interference with cisplatin tumor cell loss, JKT1” value is recorded as “no substantial interferences”. Besides, the “interference with cisplatin tumor cell loss, SEM-1” value in the series with SEM-1 cells is “no substantial interferences”. Besides, in [7] (9.4 mg/kg b.i.d. oral + cisplatin 3 mg/kg), the “tumor volume, cisplatin + AZD5438 vs cisplatin only” value is “no significant differences”. For the same molecule, the tumor volume result in series [7] (AZD5438 only, 9.4 mg/kg b.i.d. oral, vs vehicle) is “increased at similar rates”. Further, the body weight entry in [7] (cisplatin + AZD5438 vs cisplatin only) is given as “trend of body weight loss more than the cisplatin only group, although insignificantly”. Further, the survival entry in series [7] (combination group and AZD5438 only group, 9.4 mg/kg b.i.d.) is reported as “several deaths occurred”. Besides, the EC50 (commonly the concentration at which the effect is half-maximal) with cochlear explants is 5 nM. Besides, in series [8] (oral, animal and human studies), the “dose-dependent linear Cmax values” is on record as 5 to 1,000 ng/mL. For the same molecule, the Tmax (commonly the time at which the peak concentration occurs) in [8] (plasma, single oral dose) is 30 to 180 min. For the same molecule, in series [9], the “maximum tolerated dose (MTD)” value is reported as 80 mg. Moreover, in series [10] (cancer patient cohort, QID one day weekly), the well tolerated dose was at most 90 mg. The “non-tolerated dose (NTD)” value in series [10] (cancer patients, four times (QID) for one day per week) is above 90 mg; in series [10] (cancer patients, four times daily for at least 14 and 28 consecutive days), 40 mg. Moreover, the adverse events result in [10] (continuous dosing, 40 mg QID, cancer patients) was “gastrointestinal in origin, including profound anorexia and fatigue in some patients, accompanied by nausea and vomiting”. Moreover, the “interference with cisplatin's tumor killing in nine cancer cell lines” value in [11] is listed as “does not interfere”. In the series with FVB mice (oral 75 mg/kg once daily for three days), the “protection against CIHL” value is reported as “significantly protected against CIHL at 32 kHz”. Further, in the series with FVB mice (transtympanic 50 µM, one hour before and 24 h after cisplatin), the “cisplatin-induced hearing loss (ABR thresholds at 32 kHz)” value is given as “significantly attenuated cisplatin-induced hearing loss”. Besides, the “protection in NIHL model, co-treatment with dabrafenib” value in series [12] (AZD5438 and dabrafenib, preservation at 8, 16 and 32 kHz) is listed as “enhanced protection”. Besides, the “auditory thresholds in NIHL model” value in series [12] (oral 75 mg/kg) was “improved auditory thresholds at 8 and 16 kHz”. Moreover, the cisplatin-induced nephrotoxicity result with mice is on record as “protected against cisplatin-induced nephrotoxicity”. In addition, the “time after administration within which phosphorylated Rb was modulated” value with phosphorylated Rb is 1 to 3 h.
In the case of `CC(C)c1c(C(=O)Nc2ccccc2)c(-c2ccccc2)c(-c2ccc(F)cc2)n1CC[C@@H](O)C[C@@H](O)CC(=O)O` [atorvastatin], in the series with CBA/CaJ model, the auditory protection was 5–8 dB.
For `N.N.[Cl][Pt][Cl]` [cisplatin, cis-diamminedichloroplatinum (II)], in the series with NCCIT cells (single agent, confluency over 40 h), the IC50 was determined as 9000 nM. For the same molecule, the tumor volume entry in series [7] (cisplatin only, 3 mg/kg, two days per week) is “completely obliterated the tumor volumes”. The auditory threshold elevations in the series on FVB mice (single IP cisplatin 30 mg/kg, 8, 16 and 32 kHz) was 5–20 dB.
